Laboratory results: ChEMBL document CHEMBL5634209, “Computational design, synthesis, and assessment of 3-(4-(4-(1,3,4-oxadiazol-2-yl)-1H-imidazol-2-yl)phenyl)-1,2,4-oxadiazole derivatives as effective epidermal growth factor receptor inhibitors: a prospective strategy for anticancer therapy” (RSC Med Chem, 2024)

How the values were obtained:
[1] = Selectivity index, ratio of IC50 for cytotoxicity against African green monkey Vero cells to IC50 for antiproliferative activity against human A549 cells; assay type: toxicity, cell-based; conditions: Vero cells versus A549 cells, read-out: Ratio IC50
DU-145 = assay: Antiproliferative activity against human DU-145 cells assessed as reduction in cell viability measured after 48 hrs by MTT assay; assay type: functional, cell-based; conditions: DU-145, 48 h
Outline: (§1)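 Cells were grown at 37 °C in 5% CO2 in medium with 10% FBS: RPMI-1640 for A549, DU-145 and HepG2, and DMEM/F12 for PC-3. They were seeded at 5×10^3/well. At 70–80% confluence they were exposed to a concentration range diluted from a 60 mM DMSO stock for 48 h at 37 °C, with 0.1% DMSO as vehicle. MTT 5 mg/mL stock was added for 4 h, formazan dissolved in DMSO, A570 read, and % inhibition calculated against control. IC50 was taken from the concentration series.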

[2] = Selectivity index, ratio of IC50 for cytotoxicity against African green monkey Vero cells to IC50 for antiproliferative activity against human HepG2 cells; assay type: toxicity, cell-based; conditions: Vero cells versus HepG2 cells, read-out: Ratio IC50
[3] = Selectivity index, ratio of IC50 for cytotoxicity against African green monkey Vero cells to IC50 for antiproliferative activity against human PC-3 cells; assay type: toxicity, cell-based; conditions: Vero cells versus PC-3 cells, read-out: Ratio IC50
HepG2 [4] = assay: Antiproliferative activity against human HepG2 cells assessed as reduction in cell viability measured after 48 hrs by MTT assay; assay type: functional, cell-based; conditions: HepG2, 48 h; outline: as §1
A549 = assay: Antiproliferative activity against human A549 cells assessed as reduction in cell viability measured after 48 hrs by MTT assay; assay type: functional, cell-based; conditions: A549, 48 h; outline: as §1
[5] = Selectivity index, ratio of IC50 for cytotoxicity against African green monkey Vero cells to IC50 for antiproliferative activity against human DU-145 cells; assay type: toxicity, cell-based; conditions: Vero cells versus DU-145 cells, read-out: Ratio IC50
PC-3 = assay: Antiproliferative activity against human PC-3 cells assessed as reduction in cell viability measured after 48 hrs by MTT assay; assay type: functional, cell-based; conditions: PC-3, 48 h; outline: as §1
[6] = Cytotoxicity against African green monkey Vero cells assessed as reduction in cell viability measured after 48 hrs by MTT assay; assay type: toxicity, cell-based; conditions: African green monkey (Chlorocebus sabaeus)
[7] = target: Epidermal growth factor receptor (Homo sapiens, UniProt P00533); assay: Inhibition of wild type EGFR (unknown origin) incubated for 40 mins by Kinase Glo Max reagent based luminescence analysis
[8] = target: Epidermal growth factor receptor (Homo sapiens, UniProt P00533, T790M); assay: Inhibition of EGFR T790M mutant (unknown origin) incubated for 40 mins by Kinase Glo Max reagent based luminescence analysis
HepG2 [9] = assay: Induction of apoptosis in human HepG2 cells assessed as viable cells at 0.44 uM incubated for 24 hrs by AnnexinV-FITC/PI staining based flow cytometry (reference value: 96.94%); assay type: functional; conditions: read-out: Activity
HepG2 [10] = assay: Induction of apoptosis in human HepG2 cells assessed as necrotic cells at 0.11 uM incubated for 24 hrs by AnnexinV-FITC/PI staining based flow cytometry (reference value: 0.12%); assay type: functional
HepG2 [11] = assay: Induction of apoptosis in human HepG2 cells assessed as late apoptotic cells at 0.11 uM incubated for 24 hrs by AnnexinV-FITC/PI staining based flow cytometry (reference value: 0.032%); assay type: functional
HepG2 [12] = assay: Induction of apoptosis in human HepG2 cells assessed as viable cells at […] incubated for 24 hrs by AnnexinV-FITC/PI staining based flow cytometry (reference value: 96.94%); assay type: functional; conditions: dose 0.22 µM, read-out: Activity
HepG2 [13] = assay: Induction of cell cycle arrest in human HepG2 cells assessed as accumulation of cells at S phase at 0.11 uM incubated for 24 hrs by propidium iodide staining based flow cytometry (reference value: 46.98%); assay type: functional
Outline: (§2)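 HepG2 cells were seeded, incubated overnight at 37 °C and, at 70–80% confluence, treated 24 h with 0.11, 0.22 or 0.44 µM in fresh medium; untreated cells served as control. Cells were then digested, washed in PBS and fixed in pre-cooled 75% ethanol at 4 °C for over 18 h. Staining used propidium iodide 50 µg/mL plus RNase 50 µg/mL for 30 min at 37 °C, and DNA content was read by flow cytometry.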

HepG2 [14] = assay: Induction of cell cycle arrest in human HepG2 cells assessed as accumulation of cells at G2/M phase at 0.44 uM incubated for 24 hrs by propidium iodide staining based flow cytometry (reference value: 18.81%); assay type: functional; outline: as §2
HepG2 [15] = assay: Induction of cell cycle arrest in human HepG2 cells assessed as accumulation of cells at S phase at […] incubated for 24 hrs by propidium iodide staining based flow cytometry (reference value: 46.98%); assay type: functional; conditions: dose 0.22 µM
HepG2 [16] = assay: Induction of apoptosis in human HepG2 cells assessed as early apoptotic cells at 0.11 uM incubated for 24 hrs by AnnexinV-FITC/PI staining based flow cytometry (reference value: 2.91%); assay type: functional
HepG2 [17] = assay: Induction of cell cycle arrest in human HepG2 cells assessed as accumulation of cells at G0/G1 phase at 0.44 uM incubated for 24 hrs by propidium iodide staining based flow cytometry (reference value: 35.61%); assay type: functional; outline: as §2
HepG2 [18] = assay: Induction of apoptosis in human HepG2 cells assessed as necrotic cells at 0.44 uM incubated for 24 hrs by AnnexinV-FITC/PI staining based flow cytometry (reference value: 0.12%); assay type: functional
HepG2 [19] = assay: Induction of apoptosis in human HepG2 cells assessed as late apoptotic cells at 0.44 uM incubated for 24 hrs by AnnexinV-FITC/PI staining based flow cytometry (reference value: 0.032%); assay type: functional
HepG2 [20] = assay: Induction of cell cycle arrest in human HepG2 cells assessed as accumulation of cell debris at 0.11 uM incubated for 24 hrs by propidium iodide staining based flow cytometry (reference value: 0.12%); assay type: functional; outline: as §2
HepG2 [21] = assay: Induction of cell cycle arrest in human HepG2 cells assessed as accumulation of cells at G2/M phase at 0.11 uM incubated for 24 hrs by propidium iodide staining based flow cytometry (reference value: 18.81%); assay type: functional; outline: as §2
HepG2 [22] = assay: Induction of apoptosis in human HepG2 cells assessed as viable cells at 0.11 uM incubated for 24 hrs by AnnexinV-FITC/PI staining based flow cytometry (reference value: 96.94%); assay type: functional; conditions: read-out: Activity
HepG2 [23] = assay: Induction of apoptosis in human HepG2 cells assessed as early apoptotic cells at 0.44 uM incubated for 24 hrs by AnnexinV-FITC/PI staining based flow cytometry (reference value: 2.91%); assay type: functional
HepG2 [24] = assay: Induction of cell cycle arrest in human HepG2 cells assessed as accumulation of cells at G0/G1 phase at […] incubated for 24 hrs by propidium iodide staining based flow cytometry (reference value: 35.61%); assay type: functional; conditions: dose 0.22 µM
HepG2 [25] = assay: Induction of cell cycle arrest in human HepG2 cells assessed as accumulation of cell debris at 0.44 uM incubated for 24 hrs by propidium iodide staining based flow cytometry (reference value: 0.12%); assay type: functional; outline: as §2
HepG2 [26] = assay: Induction of cell cycle arrest in human HepG2 cells assessed as accumulation of cells at G0/G1 phase at 0.11 uM incubated for 24 hrs by propidium iodide staining based flow cytometry (reference value: 35.61%); assay type: functional; outline: as §2
HepG2 [27] = assay: Induction of cell cycle arrest in human HepG2 cells assessed as accumulation of cells at G2/M phase at […] incubated for 24 hrs by propidium iodide staining based flow cytometry (reference value: 18.81%); assay type: functional; conditions: dose 0.22 µM
HepG2 [28] = assay: Induction of cell cycle arrest in human HepG2 cells assessed as accumulation of cell debris at […] incubated for 24 hrs by propidium iodide staining based flow cytometry (reference value: 0.12%); assay type: functional; conditions: dose 0.22 µM
HepG2 [29] = assay: Induction of apoptosis in human HepG2 cells assessed as early apoptotic cells at […] incubated for 24 hrs by AnnexinV-FITC/PI staining based flow cytometry (reference value: 2.91%); assay type: functional; conditions: dose 0.22 µM
HepG2 [30] = assay: Induction of cell cycle arrest in human HepG2 cells assessed as accumulation of cells at S phase at 0.44 uM incubated for 24 hrs by propidium iodide staining based flow cytometry (reference value: 46.98%); assay type: functional; outline: as §2
HepG2 [31] = assay: Induction of apoptosis in human HepG2 cells assessed as necrotic cells at […] incubated for 24 hrs by AnnexinV-FITC/PI staining based flow cytometry (reference value: 0.12%); assay type: functional; conditions: dose 0.22 µM
HepG2 [32] = assay: Induction of apoptosis in human HepG2 cells assessed as late apoptotic cells at […] incubated for 24 hrs by AnnexinV-FITC/PI staining based flow cytometry (reference value: 0.032%); assay type: functional; conditions: dose 0.22 µM

Sequence of Epidermal growth factor receptor (Homo sapiens, UniProt P00533, T790M) (P00533 25-1210 T790M limits assumed): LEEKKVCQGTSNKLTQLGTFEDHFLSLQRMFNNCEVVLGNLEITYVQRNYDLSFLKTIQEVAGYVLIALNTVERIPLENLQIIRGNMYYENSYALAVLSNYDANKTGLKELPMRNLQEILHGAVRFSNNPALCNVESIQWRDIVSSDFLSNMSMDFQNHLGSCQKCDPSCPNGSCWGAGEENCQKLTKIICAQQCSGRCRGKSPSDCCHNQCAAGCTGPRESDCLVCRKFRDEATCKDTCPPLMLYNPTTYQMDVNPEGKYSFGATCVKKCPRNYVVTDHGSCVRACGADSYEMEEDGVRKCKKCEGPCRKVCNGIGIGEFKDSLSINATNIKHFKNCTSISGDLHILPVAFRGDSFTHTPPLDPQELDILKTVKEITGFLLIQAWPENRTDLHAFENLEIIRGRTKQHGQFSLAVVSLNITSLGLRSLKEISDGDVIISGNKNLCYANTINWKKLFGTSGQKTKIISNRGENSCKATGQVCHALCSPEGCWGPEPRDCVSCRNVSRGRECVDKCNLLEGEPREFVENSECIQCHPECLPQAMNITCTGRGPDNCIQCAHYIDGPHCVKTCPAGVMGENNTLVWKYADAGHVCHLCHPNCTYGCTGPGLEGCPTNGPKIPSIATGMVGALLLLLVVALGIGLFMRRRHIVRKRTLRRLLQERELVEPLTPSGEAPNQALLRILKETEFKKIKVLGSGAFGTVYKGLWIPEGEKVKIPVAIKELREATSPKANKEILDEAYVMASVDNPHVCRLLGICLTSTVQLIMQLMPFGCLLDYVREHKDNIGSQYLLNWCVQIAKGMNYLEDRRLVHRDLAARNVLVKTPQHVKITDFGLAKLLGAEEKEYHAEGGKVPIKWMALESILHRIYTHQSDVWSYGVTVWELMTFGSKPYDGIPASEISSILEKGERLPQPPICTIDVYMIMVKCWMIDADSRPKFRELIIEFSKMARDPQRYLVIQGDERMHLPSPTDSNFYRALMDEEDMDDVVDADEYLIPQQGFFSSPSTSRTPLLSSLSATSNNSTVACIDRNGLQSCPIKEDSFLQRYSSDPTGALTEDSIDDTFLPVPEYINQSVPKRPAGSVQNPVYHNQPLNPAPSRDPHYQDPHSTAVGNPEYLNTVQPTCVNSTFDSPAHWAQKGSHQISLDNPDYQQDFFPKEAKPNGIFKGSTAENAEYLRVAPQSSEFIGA
Sequence of Epidermal growth factor receptor (Homo sapiens, UniProt P00533) (P00533 whole entry): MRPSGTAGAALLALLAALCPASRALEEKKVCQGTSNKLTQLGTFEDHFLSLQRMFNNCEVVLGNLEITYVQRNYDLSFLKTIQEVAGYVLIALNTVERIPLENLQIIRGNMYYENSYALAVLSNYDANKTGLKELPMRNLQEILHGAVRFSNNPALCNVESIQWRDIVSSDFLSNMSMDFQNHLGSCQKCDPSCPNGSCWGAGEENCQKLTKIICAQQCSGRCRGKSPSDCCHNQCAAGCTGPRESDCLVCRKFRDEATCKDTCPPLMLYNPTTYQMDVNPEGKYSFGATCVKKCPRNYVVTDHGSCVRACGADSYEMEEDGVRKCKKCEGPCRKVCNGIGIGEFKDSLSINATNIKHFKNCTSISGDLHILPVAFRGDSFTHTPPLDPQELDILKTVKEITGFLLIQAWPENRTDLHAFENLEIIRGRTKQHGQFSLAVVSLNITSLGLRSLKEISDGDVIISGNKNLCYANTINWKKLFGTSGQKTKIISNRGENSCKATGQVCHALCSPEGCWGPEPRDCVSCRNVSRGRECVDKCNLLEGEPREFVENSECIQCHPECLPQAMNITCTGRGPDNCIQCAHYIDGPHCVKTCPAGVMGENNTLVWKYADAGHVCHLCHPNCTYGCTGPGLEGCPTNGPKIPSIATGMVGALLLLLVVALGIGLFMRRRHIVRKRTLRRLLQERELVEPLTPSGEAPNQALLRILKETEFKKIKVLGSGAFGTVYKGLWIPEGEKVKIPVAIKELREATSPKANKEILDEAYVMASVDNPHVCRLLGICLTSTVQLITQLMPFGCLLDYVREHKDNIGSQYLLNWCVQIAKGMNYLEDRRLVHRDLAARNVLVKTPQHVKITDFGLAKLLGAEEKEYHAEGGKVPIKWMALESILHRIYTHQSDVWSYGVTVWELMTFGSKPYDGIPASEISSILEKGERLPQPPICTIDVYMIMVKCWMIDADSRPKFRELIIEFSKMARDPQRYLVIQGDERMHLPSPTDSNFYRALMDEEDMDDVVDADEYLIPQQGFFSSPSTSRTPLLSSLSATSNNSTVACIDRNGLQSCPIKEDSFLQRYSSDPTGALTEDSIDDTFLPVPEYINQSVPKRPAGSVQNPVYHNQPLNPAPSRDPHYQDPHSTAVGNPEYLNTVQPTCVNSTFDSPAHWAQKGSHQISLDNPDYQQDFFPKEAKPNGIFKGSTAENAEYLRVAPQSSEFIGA

CN(C)c1ccc(-c2nc(-c3ccc(-c4nc(-c5nnc(-c6ccncc6)o5)c[nH]4)cc3)no2)cc1
selectivity ratio [1]: 8.08 | IC50 (DU-145): 2.49 µM | selectivity ratio [2]: 9.03 | selectivity ratio [3]: 7.3 | IC50 (HepG2 [4]): 1.78 µM | IC50 (A549): 1.98 µM | selectivity ratio [5]: 6.42 | IC50 (PC-3): 2.19 µM | IC50 at 48 h [6]: > 16 µM

COc1cc(OC)cc(-c2nc(-c3ccc(-c4nc(-c5nnc(-c6ccncc6)o5)c[nH]4)cc3)no2)c1
selectivity ratio [1]: 17.4 | IC50 (DU-145): 0.88 µM | selectivity ratio [2]: 54.9 | IC50 [7]: 0.217 µM | IC50 [8]: 1.23 µM | selectivity ratio [3]: 15.3 | IC50 (HepG2 [4]): 0.273 µM | IC50 (A549): 0.86 µM | selectivity ratio [5]: 17 | IC50 (PC-3): 0.98 µM | IC50 at 48 h [6]: > 15 µM

COc1cc(-c2nc(-c3ccc(-c4nc(-c5nnc(-c6ccncc6)o5)c[nH]4)cc3)no2)cc(OC)c1OC
viability at 0.44 µM (HepG2 [9]): 53.3% | Activity (HepG2 [10]): 0.14% | Activity (HepG2 [11]): 8.96% | selectivity ratio [1]: 108 | IC50 (DU-145): 0.43 µM | selectivity ratio [2]: 127 | IC50 [7]: 0.102 µM | IC50 [8]: 1.09 µM | viability at […] (HepG2 [12]): 65.4% | Activity (HepG2 [13]): 38.98% | selectivity ratio [3]: 117 | Activity (HepG2 [14]): 47.32% | Activity (HepG2 [15]): 31.16% | IC50 (HepG2 [4]): 0.11 µM | Activity (HepG2 [16]): 11.32% | Activity (HepG2 [17]): 35.02% | Activity (HepG2 [18]): 0.563% | IC50 (A549): 0.13 µM | Activity (HepG2 [19]): 27.92% | Activity (HepG2 [20]): 0.71% | Activity (HepG2 [21]): 23.99% | viability at 0.11 µM (HepG2 [22]): 79.6% | Activity (HepG2 [23]): 18.23% | Activity (HepG2 [24]): 36.01% | Activity (HepG2 [25]): 41.32% | selectivity ratio [5]: 32.5 | IC50 (PC-3): 0.12 µM | Activity (HepG2 [26]): 37.51% | Activity (HepG2 [27]): 34.03% | Activity (HepG2 [28]): 6.72% | IC50 at 48 h [6]: > 14 µM | Activity (HepG2 [29]): 12.33% | Activity (HepG2 [30]): 19.22% | Activity (HepG2 [31]): 0.456% | Activity (HepG2 [32]): 21.78%

N#Cc1ccc(-c2nc(-c3ccc(-c4nc(-c5nnc(-c6ccncc6)o5)c[nH]4)cc3)no2)cc1
selectivity ratio [1]: 2.8 | selectivity ratio [2]: 3.29 | IC50 (HepG2 [4]): 6.99 µM | IC50 (A549): 8.21 µM | IC50 at 48 h [6]: > 23 µM

O=[N+]([O-])c1ccc(-c2nc(-c3ccc(-c4nc(-c5nnc(-c6ccncc6)o5)c[nH]4)cc3)no2)cc1
IC50 (DU-145): 3.81 µM | selectivity ratio [2]: 4.5 | selectivity ratio [3]: 8.96 | IC50 (HepG2 [4]): 5.33 µM | selectivity ratio [5]: 6.29 | IC50 (PC-3): 2.23 µM | IC50 at 48 h [6]: > 24 µM

COc1ccc(-c2nc(-c3ccc(-c4nc(-c5nnc(-c6ccncc6)o5)c[nH]4)cc3)no2)cc1
selectivity ratio [1]: 14.5 | IC50 (DU-145): 1.74 µM | selectivity ratio [2]: 12.9 | IC50 [7]: 0.958 µM | IC50 [8]: 1.19 µM | selectivity ratio [3]: 12.4 | IC50 (HepG2 [4]): 1.24 µM | IC50 (A549): 1.1 µM | selectivity ratio [5]: 9.2 | IC50 (PC-3): 1.29 µM | IC50 at 48 h [6]: > 16 µM
